Experimental data as given in ChEMBL document CHEMBL5058577, “EUbOPEN Chemogenomics Library 2 (Multiplex)” (2022).

Test system: HEK-293T
Assay: Multiplex assay against HEK293T
Format: toxicity, cell-based
Conditions: human
Method in brief: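 Four dyes were applied at seeding to live cells: Hoechst33342, BioTracker Green Microtubule Cytoskeleton Dye, MitoTracker Red and Annexin V Alexa Fluor 680. Imaging after compound addition used a CQ1 microscope at 37°C and 5% CO2. CellPathfinder machine-learning gating then sorted cells into Hoechst high-intensity objects or normal cells, normal cells into healthy, pyknosed or fragmented nuclei, and pyknosed cells into mitotic or apoptotic, with tubulin, mitochondrial-mass and membrane-permeability phenotypes given as per cents of healthy-nucleus cells.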

[1] = 12 h, 1 µM, compound concentration 1 uM, replicate 1
[2] = 12 h, 1 µM, compound concentration 1 uM, replicate 2
[3] = 12 h, 10 µM, compound concentration 10 uM, replicate 1
[4] = 12 h, 10 µM, compound concentration 10 uM, replicate 2
[5] = 24 h, 1 µM, compound concentration 1 uM, replicate 1
[6] = 24 h, 1 µM, compound concentration 1 uM, replicate 2
[7] = 24 h, 10 µM, compound concentration 10 uM, replicate 1
[8] = 24 h, 10 µM, compound concentration 10 uM, replicate 2
[9] = 48 h, 1 µM, compound concentration 1 uM, replicate 1
[10] = 48 h, 1 µM, compound concentration 1 uM, replicate 2
[11] = 48 h, 10 µM, compound concentration 10 uM, replicate 1
[12] = 48 h, 10 µM, compound concentration 10 uM, replicate 2

`COC[C@@H](c1ccc(C(F)(F)F)cc1)N1CCN(C2(C)CCN(C(=O)c3c(C)ncnc3C)CC2)C[C@@H]1C.O=C(O)/C=C\C(=O)O` [VICRIVIROC MALEATE] was tested, and the “Population Apoptotic (%)” value [1] was 46%, the “Population Fragmented Nuclei (%)” value [1] was 7% and the “Population Healthy Nuclei (%)” value [1] was 80%. For the same compound, the “Population Hoechst High Intensity Objects (%)” value [1] was 9%, the “Population Membrane Permeable-Phenotype (%)” value [1] was 0% and the “Population Mitochondria Different-Phenotype (%)” value [1] was 47%. The “Population Mitotic Cells (%)” value [1] was 53%, the “Population Normal (%)” value [1] was 90% and the “Population Pyknosed Nuclei (%)” value [1] was 12%. The “Population Tubulin-Different-Phenotype (%)” value [1] was 27%, the “Total Cell Count” value [1] was 406 and the “Population Apoptotic (%)” value [2] was 45%. For the same compound, the “Population Hoechst High Intensity Objects (%)” value [2] was 5%, the “Population Mitochondria Different-Phenotype (%)” value [2] was 51% and the “Population Mitotic Cells (%)” value [2] was 54%. The “Population Normal (%)” value [2] was 94%, the “Population Pyknosed Nuclei (%)” value [2] was 11% and the “Population Tubulin-Different-Phenotype (%)” value [2] was 17%. The “Total Cell Count” value [2] was 387, the “Population Apoptotic (%)” value [3] was 44% and the “Population Fragmented Nuclei (%)” value [3] was 6%. For the same compound, the “Population Healthy Nuclei (%)” value [3] was 75%, the “Population Hoechst High Intensity Objects (%)” value [3] was 8% and the “Population Membrane Permeable-Phenotype (%)” value [3] was 0%. For the same compound, the “Population Mitochondria Different-Phenotype (%)” value [3] was 63%, the “Population Mitotic Cells (%)” value [3] was 55% and the “Population Normal (%)” value [3] was 91%. For the same compound, the “Population Pyknosed Nuclei (%)” value [3] was 18%, the “Population Tubulin-Different-Phenotype (%)” value [3] was 57% and the “Total Cell Count” value [3] was 315. The “Population Apoptotic (%)” value [4] was 62%, the “Population Fragmented Nuclei (%)” value [4] was 5% and the “Population Healthy Nuclei (%)” value [4] was 72%. For the same compound, the “Population Hoechst High Intensity Objects (%)” value [4] was 16%, the “Population Mitochondria Different-Phenotype (%)” value [4] was 78% and the “Population Mitotic Cells (%)” value [4] was 37%. The “Population Normal (%)” value [4] was 83%, the “Population Pyknosed Nuclei (%)” value [4] was 21% and the “Population Tubulin-Different-Phenotype (%)” value [4] was 51%. For the same compound, the “Total Cell Count” value [4] was 265, the “Population Apoptotic (%)” value [5] was 30% and the “Population Fragmented Nuclei (%)” value [5] was 9%. For the same compound, the “Population Healthy Nuclei (%)” value [5] was 79%, the “Population Hoechst High Intensity Objects (%)” value [5] was 6% and the “Population Membrane Permeable-Phenotype (%)” value [5] was 0%. The “Population Mitochondria Different-Phenotype (%)” value [5] was 24%, the “Population Mitotic Cells (%)” value [5] was 69% and the “Population Normal (%)” value [5] was 93%. For the same compound, the “Population Pyknosed Nuclei (%)” value [5] was 10%, the “Population Tubulin-Different-Phenotype (%)” value [5] was 21% and the “Total Cell Count” value [5] was 564. For the same compound, the “Population Apoptotic (%)” value [6] was 31%, the “Population Healthy Nuclei (%)” value [6] was 82% and the “Population Hoechst High Intensity Objects (%)” value [6] was 5%. For the same compound, the “Population Membrane Permeable-Phenotype (%)” value [6] was 1%, the “Population Mitotic Cells (%)” value [6] was 68% and the “Population Normal (%)” value [6] was 94%. The “Population Pyknosed Nuclei (%)” value [6] was 8%, the “Population Tubulin-Different-Phenotype (%)” value [6] was 11% and the “Total Cell Count” value [6] was 515. The “Population Apoptotic (%)” value [7] was 34%, the “Population Fragmented Nuclei (%)” value [7] was 6% and the “Population Healthy Nuclei (%)” value [7] was 80%. The “Population Hoechst High Intensity Objects (%)” value [7] was 6%, the “Population Membrane Permeable-Phenotype (%)” value [7] was 0% and the “Population Mitochondria Different-Phenotype (%)” value [7] was 53%. The “Population Mitotic Cells (%)” value [7] was 66%, the “Population Normal (%)” value [7] was 93% and the “Population Pyknosed Nuclei (%)” value [7] was 13%. For the same compound, the “Population Tubulin-Different-Phenotype (%)” value [7] was 49%, the “Total Cell Count” value [7] was 406 and the “Population Apoptotic (%)” value [8] was 60%. The “Population Fragmented Nuclei (%)” value [8] was 10%, the “Population Healthy Nuclei (%)” value [8] was 77% and the “Population Hoechst High Intensity Objects (%)” value [8] was 16%. For the same compound, the “Population Mitochondria Different-Phenotype (%)” value [8] was 70%, the “Population Mitotic Cells (%)” value [8] was 39% and the “Population Normal (%)” value [8] was 83%. For the same compound, the “Population Pyknosed Nuclei (%)” value [8] was 12%, the “Population Tubulin-Different-Phenotype (%)” value [8] was 39% and the “Total Cell Count” value [8] was 310. For the same compound, the “Population Apoptotic (%)” value [9] was 21%, the “Population Fragmented Nuclei (%)” value [9] was 11% and the “Population Healthy Nuclei (%)” value [9] was 80%. For the same compound, the “Population Hoechst High Intensity Objects (%)” value [9] was 2%, the “Population Membrane Permeable-Phenotype (%)” value [9] was 1% and the “Population Mitochondria Different-Phenotype (%)” value [9] was 13%. For the same compound, the “Population Mitotic Cells (%)” value [9] was 78%, the “Population Normal (%)” value [9] was 97% and the “Population Pyknosed Nuclei (%)” value [9] was 7%. The “Population Tubulin-Different-Phenotype (%)” value [9] was 12%, the “Total Cell Count” value [9] was 930 and the “Population Apoptotic (%)” value [10] was 34%. For the same compound, the “Population Fragmented Nuclei (%)” value [10] was 13%, the “Population Healthy Nuclei (%)” value [10] was 81% and the “Population Mitochondria Different-Phenotype (%)” value [10] was 11%. For the same compound, the “Population Mitotic Cells (%)” value [10] was 65%, the “Population Pyknosed Nuclei (%)” value [10] was 5% and the “Population Tubulin-Different-Phenotype (%)” value [10] was 8%. The “Total Cell Count” value [10] was 751, the “Population Apoptotic (%)” value [11] was 38% and the “Population Fragmented Nuclei (%)” value [11] was 12%. For the same compound, the “Population Healthy Nuclei (%)” value [11] was 75%, the “Population Hoechst High Intensity Objects (%)” value [11] was 4% and the “Population Membrane Permeable-Phenotype (%)” value [11] was 0%. For the same compound, the “Population Mitochondria Different-Phenotype (%)” value [11] was 49%, the “Population Mitotic Cells (%)” value [11] was 61% and the “Population Normal (%)” value [11] was 95%. For the same compound, the “Population Pyknosed Nuclei (%)” value [11] was 11%, the “Population Tubulin-Different-Phenotype (%)” value [11] was 35% and the “Total Cell Count” value [11] was 559. The “Population Apoptotic (%)” value [12] was 53%, the “Population Fragmented Nuclei (%)” value [12] was 14% and the “Population Healthy Nuclei (%)” value [12] was 70%. For the same compound, the “Population Hoechst High Intensity Objects (%)” value [12] was 11%, the “Population Mitochondria Different-Phenotype (%)” value [12] was 50% and the “Population Mitotic Cells (%)” value [12] was 46%. The “Population Normal (%)” value [12] was 88%, the “Population Pyknosed Nuclei (%)” value [12] was 15% and the “Population Tubulin-Different-Phenotype (%)” value [12] was 38%. The “Total Cell Count” value [12] was 394.
